Measurements: ChEMBL document CHEMBL4622983, “Structure-Activity Relationship Studies of α-Ketoamides as Inhibitors of the Phospholipase A and Acyltransferase Enzyme Family” (J Med Chem, 2020)

Tests used:
Assay type in all cases: cell-free, HEK-293T
[1] = molecular target: T1, Phospholipase A and acyltransferase 4 (Homo sapiens, UniProt Q9UL19); test: Inhibition of full-length C-terminal FLAG-tagged human PLAAT4 expressed in HEK293T cell lysate preincubated for 30 mins followed by MB064 addition and measured after 20 mins by SDS-PAGE based ABPP analysis
T1 sequence (Q9UL19 whole entry): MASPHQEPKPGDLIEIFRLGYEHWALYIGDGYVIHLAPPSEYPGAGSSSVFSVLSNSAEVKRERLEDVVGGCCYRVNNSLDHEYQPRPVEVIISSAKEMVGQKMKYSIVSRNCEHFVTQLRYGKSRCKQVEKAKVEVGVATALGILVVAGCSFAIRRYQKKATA
Outline: (§1)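 Dose–response competitive ABPP on cytosol only, from HEK293T overexpressing FLAG-tagged PLAAT. Inhibitor 30 min rt, then MB064 20 min rt. PLAAT2 0.25 μg/μL with 250 nM probe; PLAAT3 0.5 μg/μL with 250 nM; PLAAT4 and PLAAT5 1 μg/μL with 500 nM. Fluorescence normalized to Coomassie. IC50 from curves, reported as pIC50 ± SEM, n = 3.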

[2] = molecular target: T2, Phospholipase A and acyltransferase 2 (Homo sapiens, UniProt Q9NWW9); test: Inhibition of full-length C-terminal FLAG-tagged human PLAAT2 expressed in HEK293T cell lysate preincubated for 30 mins followed by MB064 addition and measured after 20 mins by SDS-PAGE based ABPP analysis; outline: as §1
T2 sequence (Q9NWW9 whole entry): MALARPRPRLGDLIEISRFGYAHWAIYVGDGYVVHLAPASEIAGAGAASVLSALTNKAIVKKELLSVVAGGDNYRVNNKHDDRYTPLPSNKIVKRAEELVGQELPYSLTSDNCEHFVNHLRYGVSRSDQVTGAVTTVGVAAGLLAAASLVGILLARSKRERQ

[3] = molecular target: T3, Phospholipase A and acyltransferase 5 (Homo sapiens, UniProt Q96KN8); test: Inhibition of full-length C-terminal FLAG-tagged human PLAAT5 expressed in HEK293T cell lysate preincubated for 30 mins followed by MB064 addition and measured after 20 mins by SDS-PAGE based ABPP analysis; outline: as §1
T3 sequence (Q96KN8 whole entry): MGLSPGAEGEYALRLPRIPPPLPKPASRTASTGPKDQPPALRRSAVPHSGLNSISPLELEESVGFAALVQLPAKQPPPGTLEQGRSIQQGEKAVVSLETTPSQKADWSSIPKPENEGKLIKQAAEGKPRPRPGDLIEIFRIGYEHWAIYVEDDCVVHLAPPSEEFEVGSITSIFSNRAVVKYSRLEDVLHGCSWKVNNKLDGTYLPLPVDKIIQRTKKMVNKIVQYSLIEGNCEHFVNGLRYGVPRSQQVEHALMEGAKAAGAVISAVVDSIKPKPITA

[4] = molecular target: T4, Phospholipase A and acyltransferase 3 (Homo sapiens, UniProt P53816); test: Inhibition of full-length C-terminal FLAG-tagged human PLAAT3 expressed in HEK293T cell lysate preincubated for 30 mins followed by MB064 addition and measured after 20 mins by SDS-PAGE based ABPP analysis; conditions: for pIC50: hek-293t; outline: as §1
T4 sequence (P53816 whole entry): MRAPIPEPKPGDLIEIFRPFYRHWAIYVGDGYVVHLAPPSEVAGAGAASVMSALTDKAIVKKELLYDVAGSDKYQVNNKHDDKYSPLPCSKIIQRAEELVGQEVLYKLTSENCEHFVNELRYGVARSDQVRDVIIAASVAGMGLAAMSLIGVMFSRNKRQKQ

Row | Compound | IC50 [1] [µM] | IC50 [2] [µM] | IC50 [3] [µM] | IC50 [4] [µM] | pIC50 [4]
1 | CCNC(=O)C(=O)CCc1ccc(Cl)cc1 | 3.98 | 2.51 | 1 | 7.94 | 
2 | O=C(CCCc1ccccc1)C(=O)NCCc1ccc(Oc2ccc(C(F)(F)F)nc2)cc1 | 0.0794 | 0.2 | 0.0794 | 0.158 | 
3 | O=C(CCCc1ccccc1)C(=O)NCCc1ccc(Oc2cnccn2)cc1 | 0.631 | 0.501 | 0.0631 | 0.251 | 
4 | O=C(CCc1ccc(Cl)cc1)C(=O)NCc1ccccc1 | 2.51 | 2.51 | 0.251 | 1.58 | 
5 | O=C(CCCc1ccccc1)C(=O)NCCc1ccc(Oc2ccc(C(F)(F)F)cn2)cc1 | 0.631 |  | 0.0316 |  | 7
6 | O=C(CCc1ccc(Cl)cc1)C(=O)N1CCOCC1 | > 10 | > 10 | > 10 | > 10 | 
7 | O=C(CCCc1ccccc1)C(=O)NCCc1ccc(O)cc1 | 2.51 | 1.26 | 0.158 | 1.58 | 
8 | COCCN(CCOC)C(=O)C(=O)CCc1ccc(Cl)cc1 | > 10 | > 10 | > 10 | > 10 | 
9 | CCOC(=O)C(F)(F)C(O)CCc1ccccc1 (stereo not drawn) | > 10 | > 10 | > 10 | > 10 | 
10 | O=C(CCCc1ccccc1)C(=O)NCCc1ccc(Cl)cc1Cl | 0.794 | 1.26 | 0.0631 | 0.251 | 
11 | O=C(CCc1ccc(Cl)cc1)C(=O)N1CCC[C@H]1Cc1ccccc1 | > 10 | > 10 | > 10 | > 10 | 
12 | O=C(CCc1ccc(Cl)cc1)C(=O)N1CCCCC1 | > 10 | > 10 | > 10 | > 10 | 
13 | CCN(CCc1ccccc1)C(=O)C(=O)CCc1ccc(Cl)cc1 | > 10 | > 10 | > 10 | > 10 | 
14 | COc1ccc(CCNC(=O)C(=O)CCCc2ccccc2)cc1 | 1.58 | 1.58 | 0.0794 | 0.794 | 
15 | O=C(CCc1ccc(C(F)(F)F)cc1)C(=O)NCCc1ccccc1 | 2.51 | 2 | 0.316 | 7.94 | 
16 | O=C(CCc1ccc(Cl)cc1)C(=O)N1CC[C@@H](c2ccccc2)C1 | > 10 | > 10 | > 10 | > 10 | 

Row | Compound | IC50 [1] [µM] | IC50 [2] [µM] | IC50 [3] [µM] | IC50 [4] [µM] | pIC50 [4]
17 | O=C(CCc1ccc(Cl)cc1)C(=O)NCCCCc1ccccc1 | 1.58 | 0.631 | 0.2 | 1 | 
18 | O=C(CCc1ccc(Cl)c(Cl)c1)C(=O)NCCc1ccccc1 | 1 | 2 | 0.1 | 0.1 | 
19 | O=C(CCCc1ccccc1)C(=O)NCCc1ccc(Oc2ncccn2)cc1 | 1.26 | 2 | 0.251 | 2 | 
20 | Cc1ccc(CCNC(=O)C(=O)CCCc2ccccc2)cc1 | 1.26 | 2 | 0.0398 | 0.126 | 
21 | O=C(CCCc1ccccc1)C(=O)NCCc1ccc(Oc2ccnc(Cl)n2)cc1 | 0.2 | 0.631 | 0.0794 | 0.251 | 
22 | O=C(CCc1ccccc1)C(F)(F)C(=O)NCc1ccccc1 | > 10 | > 10 | > 10 | > 10 | 
23 | COc1ccc(CCNC(=O)C(=O)CCCc2ccccc2)cc1OC | 6.31 | 5.01 | 0.316 | 1 | 
24 | O=C(CCc1ccc(Cl)cc1)C(=O)N1CCCC[C@H]1c1ccccc1 | > 10 | > 10 | > 10 | > 10 | 
25 | O=C(NCc1ccccc1)C(F)(F)C(O)CCc1ccccc1 (stereo not drawn) | > 10 | > 10 | > 10 | > 10 | 
26 | CC(=O)C(=O)NCCc1ccccc1 | > 10 | > 10 | > 10 | > 10 | 
27 | O=C(CCc1ccc(Cl)cc1)C(=O)N1CCCC1 | > 10 | > 10 | > 10 | > 10 | 
28 | O=C(CCc1ccccc1)[C@H](F)C(=O)NCc1ccccc1 | > 10 | > 10 | > 10 | > 10 | 
29 | CN1CCN(C(=O)C(=O)CCc2ccc(Cl)cc2)CC1 | > 10 | > 10 | > 10 | > 10 | 
30 | CN(CCc1ccccc1)C(=O)C(=O)CCc1ccc(Cl)cc1 | > 10 | > 10 | > 10 | > 10 | 
31 | CN(C)C(=O)C(=O)CCc1ccc(Cl)cc1 | > 10 | > 10 | > 10 | > 10 | 

Next, values leading:

Row | IC50 [1] [µM] | IC50 [2] [µM] | IC50 [3] [µM] | IC50 [4] [µM] | pIC50 [4] | Compound
32 | 10 | 7.94 | 6.31 | 1.58 |  | O=C(/C=C/c1ccccc1)C(=O)NCCc1ccccc1
33 | 2.51 | 6.31 | 0.794 | 1.26 |  | O=C(CCCc1ccccc1)C(=O)NCCc1ccccc1Cl
34 | 2.51 | 1.26 | 1.58 | 2 |  | O=C(CCc1ccccc1Cl)C(=O)NCCc1ccccc1
35 | > 10 | > 10 | > 10 | > 10 |  | O=C(CCc1ccccc1)C(F)(F)C(=O)NCCc1ccccc1
36 | 1.58 | 3.16 | 0.158 | 1 |  | O=C(CCCCc1ccccc1)C(=O)NCCc1ccccc1
37 | 2.51 | 1.58 | 1 | 5.01 |  | COc1ccc(/C=C/C(=O)C(=O)NCCc2ccccc2)cc1
38 | 3.16 | > 10 | 1 | > 10 |  | O=C(CCc1ccccc1)C(=O)NCCc1ccccc1
39 | 0.631 | 0.501 | 0.1 | 0.398 |  | O=C(CCCc1ccccc1)C(=O)NCCc1ccccc1
40 | 1.26 | 2.51 | 1.26 | 1.58 |  | O=C(CCc1cccc(Cl)c1)C(=O)NCCc1ccccc1
41 | > 10 | > 10 | > 10 | > 10 |  | O=C(NCCc1ccccc1)C(=O)c1ccccc1
42 |  |  |  |  | 6 | O=C(CCc1ccc(Cl)cc1)C(=O)NCCc1ccccc1
43 | 2.51 | 2.51 | 1 | 3.16 |  | O=C(/C=C/c1cccc(-c2ccccc2)c1)C(=O)NCCc1ccccc1
44 | > 10 | > 10 | > 10 | > 10 |  | O=C(NCCc1ccccc1)C(=O)c1ccc(Cl)cc1
45 | > 10 | > 10 | > 10 | > 10 |  | O=C(CCc1ccccc1)CC(=O)NCc1ccccc1
46 | 7.94 | > 10 | 3.16 | > 10 |  | O=C(/C=C/c1cccc(Br)c1)C(=O)NCCc1ccccc1
47 | 1 | 0.794 | 0.0501 | 0.2 |  | O=C(CCCc1ccccc1)C(=O)NCCc1cccc(Cl)c1
48 | 1.26 | 3.16 | 1.26 | 3.16 |  | COc1ccc(CCC(=O)C(=O)NCCc2ccccc2)cc1
49 | 10 | 7.94 | 1.58 | 5.01 |  | O=C(CCc1ccc(F)cc1)C(=O)NCCc1ccccc1
50 | 1.58 | 5.01 | 2.51 | 2 |  | Cc1ccc(CCC(=O)C(=O)NCCc2ccccc2)cc1
51 | 2.51 | 1.58 | 0.631 | 2.51 |  | O=C(/C=C/c1ccc(Cl)cc1)C(=O)NCCc1ccccc1
52 | 6.31 | 5.01 | 0.631 | 2.51 |  | O=C(/C=C/c1ccc(Br)cc1)C(=O)NCCc1ccccc1
53 | 0.2 | 0.251 | 0.01 | 0.158 |  | O=C(CCCc1ccccc1)C(=O)NCCc1ccc(Br)cc1
